High-throughput results from PubChem BioAssay.
MEKK2 WT-MEK5: modulators of MEK5 binding to wildtype MEKK2, primary screen, biochemical, multiplex bead flow cytometry, Alexa488-MEK5; AID 1531, 2009; Mitogen-activated protein kinase kinase kinase 2 (Homo sapiens), Q9Y2U5; 290,000 compounds, 1.1% hits; Alexa488-MEK5 binding to MEKK2 WT; actives lie on both sides; binding response (% of control), % at 10 µM; in the data active = binding response below about 67% or above about 130%
ATG4B inh: ATG4B protease inhibitors, primary screen, biochemical, fluorescence, uHTS; AID 504462, 2011; inhibition, % at 8.33 µM; ATG4B cleavage of LC3-PLA2, NBD-HPC fluorescence, 1 h; 340,000 compounds, 0.51% hits; in the data active = inhibition above about 40%
Dynein cargo inh: inhibitors of GR-EGFP nuclear translocation, primary screen, dynein cargo transport inhibitor project, imaging, high-content, 3617.4 mouse cells | test concentration mostly 20 µM; stimulated with dexamethasone, 1 µM; stronger effect = lower value | AID 1381, 2008 | 220,000 compounds, 0.47% hits | z-score, hits read low;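 active = plate z-score of nuclear minus cytoplasmic receptor signal below a set negative limit, without overly bright fluorescence or cell loss, cut at about -3.5 in these data, passing the limit was not always enough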;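 note: z-score of nuclear minus cytoplasmic ring GR-EGFP intensity difference per well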
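Medium: Induction medium lacking tetracycline, stripped serum | Probe or stimulus: 1.0 µM final dexamethasone stimulus | Schedule: 48 h induction, then 1 h compound, then 30 min agonist, 37 °C | Signal: Automated 10x imaging of fixed Hoechst-stained cells | Evaluation: Per-cell GR-EGFP intensity, nucleus versus surrounding cytoplasmic ring, well-averaged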
Beta2AR agonist: beta2AR agonists driving receptor internalization, primary screen, cell-based, FAP fluorogen, flow cytometry. Beta-2 adrenergic receptor (Homo sapiens), P07550. Am2.2-beta2AR cells. response, % (no concentration beside the values). 340,000 compounds, 0.43% hits. AID 504454, 2011;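 active = response above a set limit, near 3 SD of response in nonfluorescent compounds, cut at about 42% in these data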
Target sequence (P07550 whole entry, looked up): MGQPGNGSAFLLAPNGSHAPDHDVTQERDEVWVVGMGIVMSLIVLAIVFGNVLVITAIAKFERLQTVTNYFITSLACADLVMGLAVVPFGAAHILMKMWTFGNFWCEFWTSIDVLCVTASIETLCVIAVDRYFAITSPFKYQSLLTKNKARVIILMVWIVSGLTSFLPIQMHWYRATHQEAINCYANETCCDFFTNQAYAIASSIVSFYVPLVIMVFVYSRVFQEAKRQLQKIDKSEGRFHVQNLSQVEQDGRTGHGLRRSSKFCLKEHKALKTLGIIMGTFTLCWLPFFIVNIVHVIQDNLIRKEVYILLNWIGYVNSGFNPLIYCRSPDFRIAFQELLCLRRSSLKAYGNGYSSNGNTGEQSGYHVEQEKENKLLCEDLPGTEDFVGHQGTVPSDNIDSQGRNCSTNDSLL
MEKK2 mut-MEK5: MEK5 binding signal on mutant MEKK2 PB1, primary screen, biochemical, multiplex bead flow cytometry, Alexa488-MEK5. percent response, % at 10 µM. 290,000 compounds, 0.35% hits. AID 1530, 2009. Alexa488-MEK5 binding to MEKK2 mutant; in the data active = percent response above about 24%, passing the limit was not always enough
MEKK3 PB1 HTS: modulators of MEKK3-MEK5 PB1 binding, primary screen, biochemical, wildtype MEKK3, multiplex bead flow cytometry, Alexa488-MEK5. bead-based flow cytometry, Alexa488-MEK5 binding to MEKK3; actives lie on both sides; 0 = blocked by unlabeled MEK5, 100 = vehicle. binding response (% of control), % at 10 µM. 290,000 compounds, 1.4% hits. AID 1529, 2009;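 active = binding response more than 3 SD above or below the average of its plate-row segment, actives on both sides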;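 note: Alexa488 bead fluorescence after subtracting the streptavidin-only scavenger bead signal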
B2AR ag CP1: beta2AR agonists via receptor internalization, confirmation, cell-based, FAP fluorogen, flow cytometry, single point, cherry pick 1; shares compounds with Beta2AR agonist; AID 540358, 2011; 1,100 compounds, 25% hits; percent response (surface receptor), % at 10 µM; Am2.2-beta2AR cells, FAP surface receptor; stronger effect = lower value;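 active = surface receptor percent response at or below 58%, roughly 3 SD from nonfluorescent compounds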
FAP fluor counter: fluorescence artifact in beta-2AR agonist FAP counterscreen; shares compounds with Beta2AR agonist; Am2.2 cells, FAP fluorogen flow cytometry; stronger effect = lower value; calls only at 10 µM; 1,100 tested, under 10 active; AID 588765;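 active = percent response below a set limit in fluorescence channel 1 and below 50% in channel 8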
ATG4B confirm: ATG4B protease inhibitors, retest, confirmation, biochemical, fluorescence, single concentration. shares compounds with ATG4B inh. ATG4B protease fluorescent substrate cleavage assay. inhibition, % at 8.33 µM. 320 compounds, 92% hits; in the data active = inhibition above about 39%
PLA2 counter: PLA2 enzyme inhibition, counter-screen for ATG4B inhibitor project, biochemical, single concentration, uHTS hits; shares compounds with ATG4B inh; inhibition, % at 8.33 µM; 1,600 compounds, 66% hits; purified PLA2, NBD-C6-HPC fluorescence, 45 min; in the data active = inhibition above about 50%
Target sequence (P04054 whole entry, looked up): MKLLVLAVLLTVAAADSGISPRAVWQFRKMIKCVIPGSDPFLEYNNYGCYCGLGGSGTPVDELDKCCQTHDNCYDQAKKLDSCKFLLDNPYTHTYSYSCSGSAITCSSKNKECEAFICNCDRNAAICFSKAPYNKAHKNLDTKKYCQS
A number is an active result; 0 = inactive; - = no result shown; + = active, no number; ! = not confirmed by another sample. Only some compounds are listed: those with a hit (about 2.9% of all), similar ones and a draw of the others.

SMILES	MEKK2 WT-MEK5	ATG4B inh	Dynein cargo inh	Beta2AR agonist	MEKK2 mut-MEK5	MEKK3 PB1 HTS	PLA2 counter	others
COc1ccc(OC)c(C(O)C2CCCCN2)c1 (stereo unspecified)	0	0	-	0	0	0	-	B2AR ag CP1=0;FAP fluor counter=0
COc1ccc(CC2NCC(O)C2OC(C)=O)cc1 (stereo unspecified)	-	0	-	110	-	-	-	B2AR ag CP1=20;FAP fluor counter=+
CCCCOc1nc2ccccc2c(=O)n1-c1ccccc1	0	41	0	0	0	0	0
Cc1cc(OCC(=O)NCC(O)c2ccccc2)c2c3c(c(=O)oc2c1)CCCC3 (stereo unspecified)	0	52	-	0	0	0	55
Cc1ccc(C2N(c3ccccn3)C(=O)C3CCCN32)o1 (stereo unspecified)	0	0	0	0	0	0	-
ClCCN(CCCl)c1ccc(C2=NCCc3ccccc32)cc1	-	40	-	0	-	-	57
CN1C(=O)C(=Cc2ccccc2OCc2ccc(C(=O)O)cc2)C(=O)N(C)C1=O	0	0	0	0	0	0	-
CC(C)CCP(=O)(O)c1ccccc1	0	0	0	0	0	0	-
OC12ONC(c3ccccn3)C1N1CCC2CC1 (stereo unspecified)	0	0	0	0	0	0	-	B2AR ag CP1=0;FAP fluor counter=0
COCCNCCOc1ccc(C(C)(C)c2ccccc2)cc1	0	0	0	0	0	0	-
CCn1c(O)c(/C(C)=N/N2CCCCC2c2cccnc2)c(=O)[nH]c1=S (stereo unspecified)	0	0	0	0	0	0	-
CN1C(=O)C(=Cc2ccccc2OCc2ccccc2Cl)C(=O)N(C)C1=O	0	50	0	0	0	0	52
CC(C)c1ccc(N2C(=O)NC(=O)/C(=C\c3cnc(-c4ccccc4)nc3)C2=O)cc1	0	0	0	0	0	0	-
COC(=O)C1=C(c2ccc(C(C)=O)cc2)C[C@@H]2CC[C@H]1N2C(=O)NCc1ccco1	-	0	-	0	-	-	-
COC(=O)C1=C(c2ccc(Cl)c(C(F)(F)F)c2)C[C@@H]2CC[C@H]1N2C(=O)NCc1ccc2c(c1)OCO2	-	0	-	0	-	-	-
O=c1c2ccccc2nc(SCC2CCCCO2)n1-c1ccccc1 (stereo unspecified)	0	50	0	0	0	0	0
CCn1nc(/C=C/c2ccccc2)nc2c(=O)n(C)c(=O)nc1-2	0	87	0	68	0	0	0	ATG4B confirm=0
COC(=O)C1C2c3ccccc3C(c3ccccc32)C1(C)C(=O)OC (stereo unspecified)	-	0	-	0	-	-	-
CCN(CC)c1ccccc1	-	0	-	0	-	-	-
CCCCCCCCCCCCCCCC[n+]1ccccc1	-	59!	-	0	-	-	0	ATG4B confirm=39
CCOc1ccc(-n2c(-c3cccs3)nc3ccccc3c2=O)cc1	0	49	0	0	0	0	52
CCNCC(O)c1cccc(O)c1 (stereo unspecified)	0	0	-	0	0	0	-	B2AR ag CP1=0;FAP fluor counter=0
Cn1c(O)c(/C=C2\C=Nc3ccccc32)c(=O)n(C)c1=O	0	0	-	0	0	0	-
CC[C@H](C)/C=C(C)/C=C/C1=CC2=C(Cl)C(=O)[C@](C)(OC(C)=O)C(=O)C2=CO1	-	55	-	0	-	-	71
Cc1ccc(Cn2cc(C=O)c(-c3ccc(C)cc3)n2)cc1	0	63	0	0	0	0	60
SMILES	MEKK2 WT-MEK5	ATG4B inh	Dynein cargo inh	Beta2AR agonist	MEKK2 mut-MEK5	MEKK3 PB1 HTS	PLA2 counter	others
CN(CC(=O)Nc1ccccc1-c1ccccc1)C1CCCCC1	0	73	0	0	0	0	79
COc1cccc(NP2(=O)OCC(C)([N+](=O)[O-])CO2)c1 (stereo unspecified)	-	0	-	0	-	-	-
Cc1nn(Cc2ccccc2Cl)c(C)c1C(=O)OCC(=O)NC1CCS(=O)(=O)C1 (stereo unspecified)	0	0	0	0	0	0	-
c1ccc2c(CN3CCCCCCC3)c[nH]c2c1	-	0	0	0	-	-	-
COc1ccc(OC)c2c1CCC1NCCOC21 (stereo unspecified)	0	0	0	0	0	0	-	B2AR ag CP1=0;FAP fluor counter=0
COC(=O)C1=C(c2ccc(F)cc2OCc2ccccc2)C[C@@H]2CC[C@H]1N2C(=O)NCc1ccccc1Cl	-	43	-	0	-	-	62
